# Compounds with a hit are over-represented: about 2.8% of the library has one in this group of screens.
# NPY1 pot ag: human NPY-Y1 potentiation or agonism, primary screen; NPY-Y1 expressing cells, potentiator/agonist activation; activation, % at 3.6 µM; hit rate 0.37% among 220,000; AID 1304; in the data active means activation above about 33%, passing the limit was not always enough;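 further: cells stimulated with NPY at EC10 then isoproterenol at EC100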
# Target sequence (P25929 whole entry, looked up): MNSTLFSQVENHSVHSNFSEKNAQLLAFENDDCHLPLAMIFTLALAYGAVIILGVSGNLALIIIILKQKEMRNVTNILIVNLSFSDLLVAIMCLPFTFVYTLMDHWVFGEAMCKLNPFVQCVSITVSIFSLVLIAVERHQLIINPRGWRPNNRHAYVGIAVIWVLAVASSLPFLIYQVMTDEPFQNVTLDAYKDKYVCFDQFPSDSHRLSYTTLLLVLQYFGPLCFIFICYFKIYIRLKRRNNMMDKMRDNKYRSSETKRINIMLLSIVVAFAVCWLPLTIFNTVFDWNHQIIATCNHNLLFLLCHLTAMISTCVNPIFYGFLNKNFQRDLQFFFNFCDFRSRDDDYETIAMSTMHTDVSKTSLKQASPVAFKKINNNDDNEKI
# PGE2 EP2 inh: blocks the human prostaglandin E2 receptor EP2; P43116; C6 glioma cells expressing human EP2, cAMP TR-FRET; cells stimulated with saturating PGE2; inhibition, % at 25 µM; hit rate 0.52% among 260,000;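 active means percent inhibition above 40 after rounding to a whole number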;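 further: rat C6 glioma host cells with rolipram phosphodiesterase inhibitor present; the protocol text gives 20 µM as final concentration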
# NPY-Y1 antag: NPY-Y1 (human) receptor antagonism | P25929 | HEK293-CNG Y1 cells, membrane potential fluorescence; NPY at EC95, then isoproterenol | inhibition, % at 3.6 µM | hit rate 1% among 200,000 | AID 1040;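 active means inhibition above the campaign mean inhibition of all tested compounds plus 3 SD, cut at about 20% in these data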
#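 Assay system: HEK293 Y1/CNG channel cell line; Doses: single compound dose of 3.6 µM, 0.4% DMSO; Timing: dye 3 h, compound 60 min room temperature, stimulation 45 min; Technique: Membrane-potential fluorescent dye readout; Measure: % inhibition of NPY effect.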
# EP2 mod: EP2 receptor (human) modulation; induction, % at 25 µM; P43116; EP2-expressing cells, cAMP HTRF FRET, PGE2 co-stimulation; hit rate 0.83% among 260,000; AID 940;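 active means compounds whose cAMP rise, as percent of the full-agonist control response, exceeds 60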;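 further: rat C6 glioma line stably carrying human EP2 under a CMV promoter; the protocol text gives 20 µM as final concentration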
# NPY Y2 blocker: antagonists of human neuropeptide Y receptor Y2 | NPY-Y2 expressing cells, antagonist mode | hit rate 0.99% among 140,000 | inhibition, % at 2.7 µM | AID 793; in the data active means inhibition above about 17%
# NPY2 pot ag: potentiates or activates human NPY-Y2 receptor | activation, % at 3.6 µM | AID 1359 | cells expressing NPY-Y2, potentiator/agonist read-out | hit rate 0.45% among 220,000 | P49146; in the data active means activation above about 27%;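 further: cells stimulated with NPY near EC25 plus isoproterenol at EC100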
# NPY-Y1 pot conf: confirmation of human NPY-Y1 receptor potentiators or agonists; shares compounds with NPY1 pot ag; cell-based NPY-Y1 potentiator/agonist assay; activation, % at 3.6 µM; hit rate 20% among 280; AID 1546; in the data active means activation above about 45%;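 further: cells challenged with NPY at its EC10 plus isoproterenol stimulus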
# NPY-Y2 counter: NPY-Y2 potentiation or agonism as NPY-Y1 counter-screen; shares compounds with NPY1 pot ag; HEK293-CNG cells, membrane-potential fluorescence (FLIPR), 1536-well; activation, % at 3.6 µM; hit rate 20% among 280; AID 1649; in the data active means activation above about 33%
# NPY-Y1 agonist: activates human NPY-Y1, counter-screen for NPY-Y1 potentiators; shares compounds with NPY1 pot ag; HEK293 Y1-CNGC, membrane potential fluorescence, agonist mode; activation, % at 3.6 µM; hit rate 50% among 280; AID 1697;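 active means percent activation above the mean of DMSO-only control wells plus 3 SD of those wells, cut at about 18% in these data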;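 further: cells challenged with isoproterenol plus Ro 20-1724 with no NPY in test wells; Y1 agonism lowers isoproterenol-driven cAMP and reduces probe fluorescence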
# NPY-Y2 ag: human NPY-Y2 agonism as NPY-Y1 counter-screen. AID 1698. shares compounds with NPY1 pot ag. hit rate 67% among 280. activation, % at 3.6 µM. HEK293 Y2-CNGC, membrane potential fluorescence, agonist mode;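 active means activation above the solvent-only control wells' mean plus 3 SD, cut at about 11% in these data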;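 further: agonism lowers cAMP so well fluorescence drops in active wells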
# CNGC counter: counter-screen for NPY-Y1 potentiators or agonists: CNG channel inhibitors; shares compounds with NPY1 pot ag; HEK293-CNG parental, isoproterenol cAMP, membrane potential fluorescence; inhibition, % at 3.6 µM; hit rate 42% among 280; AID 1704;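 active means inhibition above the mean of stimulated solvent-only control wells plus 3 SD, cut at about 22% in these data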
# Numbers stand for hits; n = inactive; x = no result shown.
SMILES,NPY1 pot ag,PGE2 EP2 inh,NPY-Y1 antag,EP2 mod,NPY Y2 blocker,NPY2 pot ag,NPY-Y1 pot conf,NPY-Y2 counter,NPY-Y1 agonist,NPY-Y2 ag,CNGC counter
O=C(CC1NCCc2ccccc21)Nc1ccc(Cl)cc1 (stereo not drawn),55.7,n,n,n,x,n,n,n,n,n,n
COc1ccc(-c2nc3c(c(=O)[nH]c(=O)n3Cc3ccccc3)n2C)cc1,n,n,n,n,n,n,x,x,x,x,x
Cc1oc2ccccc2c1CN(CCCOC(C)C)Cc1ccncc1,x,n,x,n,x,x,x,x,x,x,x
O=C1c2ccccc2C(=Nc2ccccc2)C1c1cccc(Br)c1 (stereo not drawn),n,n,n,n,n,n,x,x,x,x,x
O=C(Nc1ccc([N+](=O)[O-])cc1)C(=O)Nc1cccc(C(=O)O)c1,52,n,x,n,x,n,n,n,24,n,35
Cc1cc(C)cc(NC(=O)CSc2nnc(-c3ccncc3)n2C2CCCCC2)c1,x,n,x,n,x,x,x,x,x,x,x
COC(=O)c1ccc(NC(=O)CSc2nnc3c(C)cc4ccc(C)cc4n23)cc1,x,n,x,n,x,x,x,x,x,x,x
COc1cccc(/C=N/Nc2snc(SC)c2C#N)c1O,49.7,n,n,n,n,n,n,n,n,18.0,n
C=CCNCCOc1ccc(C)cc1[N+](=O)[O-],39.2,n,n,n,x,n,n,n,n,n,n
O=C1CCC2S/C(=C/Nc3ccc(C(F)(F)F)cc3)C(=O)N12 (stereo not drawn),38.9,n,n,n,x,n,n,n,22.4,24.6,29.5
CCOC(=O)CSc1nc(=O)n2ccccc2n1,68.5,n,n,n,x,n,n,n,n,n,n
CCc1ccc2nc(SCC(=O)NCC3CCCO3)c(C#N)cc2c1 (stereo not drawn),n,n,n,n,x,n,x,x,x,x,x
CC(=O)c1ccc(NC(=S)NC(C)c2ccc(Cl)cc2Cl)cc1 (stereo not drawn),36.8,n,n,n,x,n,48.2,n,37.3,35.0,35.7
Cc1cc(OCC(O)CN)ccc1Cl (stereo not drawn),51,n,n,n,x,n,n,n,n,18,n
FC(F)(F)c1cccc(NC(=S)Nc2ccc(Cl)c(Cl)c2)c1,45.2,n,x,n,x,n,n,n,n,25.3,n
COCc1cc(C)nc(SCC[N+](C)(C)CC(=O)Nc2cccc(C(F)(F)F)c2)c1C#N,54.2,n,n,n,x,n,n,n,n,n,n
N#CC(C#N)=C1C=CC=CN1/C(=C\c1ccco1)C(=O)c1ccccc1,n,n,n,n,n,n,x,x,x,x,x
O=C(Nc1ccncc1)c1ccc2c(c1)C(=O)N(C1CCCCC1)C2=O,45.0,46.0,n,n,n,n,n,n,17.6,n,n
CCc1cccc2c(/C=N/NC(=O)c3cccc(S(=O)(=O)Nc4ccccc4Cl)c3)c[nH]c12,46.3,n,n,n,n,n,n,n,30.5,19.1,26.1
COc1ccc(-n2c(C)cc(C(=O)CN3C(=O)c4ccccc4C3=O)c2C)cc1,n,n,n,n,n,n,x,x,x,x,x
O=C(Nc1ccc(-c2cn3ccccc3n2)cc1)c1cccs1,n,n,n,n,x,n,x,x,x,x,x
COc1ccc(/C(O)=C2/C(=O)C(=O)N(Cc3cccnc3)C2c2ccc(OC)c(OC)c2)c(C)c1 (stereo not drawn),x,n,x,n,x,x,x,x,x,x,x
Cc1cccc2cc(CN(Cc3nnnn3CC3CCCO3)C3CCCCC3)c(=O)[nH]c12 (stereo not drawn),x,n,x,n,x,x,x,x,x,x,x
CN(C)S(=O)(=O)N1CCN(CC(=O)NC2CCCCC2)CC1,x,n,x,n,x,x,x,x,x,x,x
COc1ccc(/C=C2\SC(=S)N(CC3CCCO3)C2=O)cc1 (stereo not drawn),n,n,x,n,x,n,x,x,x,x,x
CCOC(=O)C1=C(C)C2C3C(=O)N(c4cc(C)ccc4C)C(=O)C3C1(C)C1C(=O)N(c3cc(C)ccc3C)C(=O)C21 (stereo not drawn),44.3,n,n,n,n,n,n,n,n,n,n
Oc1ccccc1Cn1c(-c2ccccc2O)nc2ccccc21,39,n,n,n,n,n,n,n,27,26,n
O=C1NC2(CCN(C(=O)c3cnccn3)CC2)Nc2ccc(Cl)cc21,x,n,x,n,x,x,x,x,x,x,x

# Screens from PubChem.
